Data from paper PMC7501995 (Cell metabolism, 2020).

Columns and labels:
[1] = Cellular cytotoxicity assay; format: cell-based; details: in vitro
C57BL/6J mice [2] = assay: Hyperinsulinemic-euglycemic clamp in lean C57BL/6J mice; format: in vivo, mouse
Procedure, shortened: (§1)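 Lean C57BL/6J or db/db mice given a jugular vein catheter 5–6 days beforehand; treated with test compound and fasted overnight. 2 h hyperinsulinemic-euglycemic clamp run in awake mice with human insulin (150 mU/kg prime, then 2.5 mU/kg/min). Tissue uptake in gastrocnemius and epididymal WAT from 2-[14C]DG-6-phosphate, separated by ion-exchange, and the plasma 2-[14C]DG profile. n = 5–6 mice/group.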

[3] = Plasma concentration and oral bioavailability in mice; format: in vivo, mouse
db/db mice = assay: Hyperinsulinemic-euglycemic clamp in db/db mice; format: in vivo, mouse
Procedure, shortened: as §1

C57BL/6J mice [4] = assay: Oral administration in drinking water to wild-type C57BL/6J mice; format: in vivo, mouse
[5] = Off-target liability panel; details: currently available panel
[6] = C57BL/6J mice, oral 100 mg/kg/day
[7] = livers of treated C57BL/6J mice
[8] = male C57BL/6J mice, oral 100 mg/kg/day, 3 weeks

With `CS(=O)(=O)NCC1CCCN(c2ncnc3ccc(C(F)(F)F)cc23)C1` (stereo not shown) [SRI-37330, N-((1-(6-(trifluoromethyl)quinazolin-4-yl)piperidin-3-yl)methyl)methanesulfonamide] the cytotoxicity [1] was “no cytotoxicity”, the glucose infusion rates (C57BL/6J mice [2]; lean C57BL/6J mice) was “comparable between groups” and the hepatic insulin action (C57BL/6J mice [2]; lean C57BL/6J mice) was “comparable between groups”. The “insulin-stimulated glucose uptake in white adipose tissue” value (C57BL/6J mice [2]; lean C57BL/6J mice, epididymal) was “comparable between groups”, the “insulin-stimulated glucose uptake in skeletal muscle” value (C57BL/6J mice [2]; lean C57BL/6J mice, gastrocnemius) was “comparable between groups” and the “basal hepatic glucose production” value (C57BL/6J mice [2]; lean awake C57BL/6J mice) was “significantly downregulated”. For the same compound, the insulin sensitivity (C57BL/6J mice [2]; lean awake C57BL/6J mice) was “no alteration in insulin sensitivity”, the average plasma concentration ([3]; mice, 100 mg/kg/day in the drinking water) was 5 µmol/L and the oral bioavailability ([3]; mouse, in vivo, po) was “orally bioavailable”. For the same compound, the “basal hepatic glucose production” value (db/db mice) was “significantly lower basal hepatic glucose production”, the glucose infusion rate (db/db mice) was “not significantly different” and the hepatic insulin action (db/db mice) was “not significantly different”. The “insulin-stimulated glucose uptake in skeletal muscle” value (db/db mice) was “remained unchanged”, the “insulin-stimulated glucose uptake in white adipose tissue” value (db/db mice) was “remained unchanged” and the fasting blood glucose (C57BL/6J mice [4]; [6]) was “slightly, but significantly lower”. For the same compound, the fasting serum glucagon (C57BL/6J mice [4]; [6]) was “lower”, the fasting serum insulin (C57BL/6J mice [4]; [6]) was “unchanged” and the non-fasting blood glucose (C57BL/6J mice [4]; C57BL/6J mice, oral 100 mg/kg/day, within 3 days, persisted 3 weeks) was “small but significant decrease in blood glucose levels”. For the same compound, the “insulin tolerance test (ITT)” value (C57BL/6J mice [4]; C57BL/6J mice, oral 100 mg/kg/day, 1 U/kg insulin i.p.) was “remained unaltered”, the “intraperitoneal glucose tolerance test (GTT)” value (C57BL/6J mice [4]; C57BL/6J mice, oral 100 mg/kg/day, 3 g/kg glucose i.p. after 4 h fast) was “consistently and significantly improved glucose tolerance” and the “blood glucose during insulin-induced hypoglycemia” value (C57BL/6J mice [4]; fasting mice, 15 min after insulin bolus 1 U/kg) was “able to maintain their blood glucose levels equally well to untreated controls”. The “fatty liver (liver histology)” value (C57BL/6J mice [4]; lean mice) was “did not lead to any fatty liver”, the “liver expression of Pck1 and G6pc” value (C57BL/6J mice [4]; [7]) was “lower expression” and the liver glycogen content (C57BL/6J mice [4]; [7]) was “higher glycogen content”. The tolerability (C57BL/6J mice [4]; male C57BL/6J mice, oral 100 mg/kg/day in drinking water, 3 weeks) was “well tolerated”, the body weight (C57BL/6J mice [4]; [8]) was “no change in body weight” and the “gross abnormalities in organs at sacrifice” value (C57BL/6J mice [4]; [8]) was “no gross abnormalities in any organs”. For the same compound, the “safety profile in vivo” value (C57BL/6J mice [4]; mouse, in vivo) was “excellent safety profile in vivo”, the “liver and serum triglyceride levels” value (C57BL/6J mice [4]; treated C57BL/6J mice) was “lower liver and serum triglyceride levels” and the liver transaminase levels (C57BL/6J mice [4]; treated C57BL/6J mice) was “did not cause any elevation in liver transaminase levels”. For the same compound, the off-target liabilities [5] was “lack of off-target liabilities”.
